The list is not random: actives were taken first. Their share in the collection is about 2.2%.
GSTO1 counter: blocks human GSTO1 in RBBP9 counter-screen. recombinant GSTO1, activity-based probe fluorescence polarization. hit rate 1.1% among 300,000. inhibition, % at 5.96 µM;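 active = inhibition above the campaign mean inhibition plus 3 SD, cut at about 35% in these data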;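 also: 0% = GSTO1-1 with DMSO and 100% = wells lacking GSTO1-1 enzyme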
UBC13 inh: blocks human UBC13 polyubiquitin chain formation | AID 485273 | inhibition, % at 20 µM | TR-FRET | hit rate 0.47% among 330,000 | P61088; in the data active = inhibition above about 45%, passing the limit was not always enough
PAD4 inh: inhibitors of human PAD4; inhibition, % at 6.36 µM; recombinant PAD4, RCA probe fluorescence polarization; hit rate 0.41% among 330,000; Q9UM07;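 active = percent inhibition above a cutoff equal to the mean of all tested compounds plus 3 SD, cut at about 15% in these data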;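 also: 0% = PAD4 with RCA probe and DMSO and 100% = probe without PAD4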
UBC9 SUMO inh: inhibitors of human SUMOylation (UBC9) | HTRF SUMOylation assay, SAE1/SAE2 + UBC9, in vitro | inhibition, % at 35 µM | hit rate 0.36% among 290,000 | AID 2006; in the data active = inhibition above about 50%, passing the limit was not always enough
Rin1-Abl PPI inh: inhibitors of human Rin1-Abl protein interaction | hit rate 0.4% among 360,000 | TR-FRET Rin1/Abl binding, biochemical | inhibition, % at 7.35 µM | P00519+Q13671; in the data active = inhibition above about 5%, passing the limit was not always enough
Apaf1 inhib: human Apaf-1 inhibition | O14727 | reconstituted apoptosome caspase-3 activity, DEVD-Rh110 fluorescence | inhibition, % at 20 µM | hit rate 0.71% among 330,000 | AID 489030; active = inhibition of at least 40% at 20 µM;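 also: plate controls were DMSO wells for no effect and DEVD-CHO caspase inhibitor wells for full effect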
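Material: reconstituted apoptosome with Apaf-1, cytochrome c, caspase-9, procaspase-3, dATP. Technique: Rh110 fluorescence intensity. Buffer or medium: pH 7.5 Hepes buffer with CHAPS, BSA, DTT. Times: 30 min plus 50 min, RT.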
GSTO1 confirm: confirmation of human GSTO1 inhibitors. inhibition, % at 5.96 µM. shares compounds with GSTO1 counter. hit rate 54% among 2,400. recombinant GSTO1, probe fluorescence polarization;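 active = inhibition above the primary screen's cutoff, its mean inhibition plus 3 SD, cut at about 35% in these data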;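 also: loss of polarization as inhibitors block binding of rhodamine sulfonate ester activity probe; 0% = GSTO1 with DMSO and 100% = wells lacking GSTO1 enzyme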
GSTO1 ABPP inh: GSTO1 (human) inhibition by gel ABPP; shares compounds with GSTO1 counter; recombinant GSTO1, gel ABPP SE-Rh probe fluorescence; inhibition, % at 1 µM; hit rate 30% among 130;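 active = inhibition of the enzyme GSTO1 above about 75%, limit read from the data; inactive = inhibition below that limit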
* = called active by the depositor; . = not tested or not shown.

SMILES	GSTO1 counter	UBC13 inh	PAD4 inh	UBC9 SUMO inh	Rin1-Abl PPI inh	Apaf1 inhib	GSTO1 confirm	others
O=C(Oc1ccc(-c2cnc3ccccc3n2)cc1)c1cc([N+](=O)[O-])ccc1Cl	-5	-5	5	18	0	-2	.
O=S(=O)(c1ccc(SCCOc2ccc(F)cc2)nc1)N1CCCC1	.	9	-1	.	-1	11	.
CN(C)c1cccc2c(S(=O)(=O)Nc3ccccn3)cccc12	45*	0	-9	86	-3	38	7
ClCc1cc2ccccc2nc1Cl	43*	8	-6	9	3	-9	95*	GSTO1 ABPP inh=40
O=[N+]([O-])c1cc([N+](=O)[O-])c2c(=Nc3ccccc3)n(-c3ccccc3)n(O)c2c1	46*	-44	1	29	0	25	63*
Cc1cc(C)cc(NC(=O)/C(C#N)=C/c2cn(CC(=O)NCc3ccco3)c3ccccc23)c1	-6	-14	-1	29	0	2	.
Cc1ccc2sc(N(CCCN(C)C)C(=O)c3ccc(S(=O)(=O)N(C)Cc4ccccc4)cc3)nc2c1C	-4	39	-3	.	2	32	.
O=C(Sc1cccc2cccnc12)c1ccc(F)cc1	.	-37	.	-50	.	-14	.
Clc1ccc(-c2cccc3nccn23)c(Cl)c1	.	.	.	.	-4	.	.
Cc1ccc(C(=O)N(CCc2ccccc2)Cc2ccccc2)cc1S(=O)(=O)N1CCOCC1	.	.	.	.	4	.	.
O=C(CSc1nc2ncc(Br)cc2[nH]1)Nc1ccc2c(c1)OCO2	45*	-3	-3	18	2	13	53*
COc1ccc(NC(=O)C[C@H]2C(=O)N(c3ccc(Br)cc3)C[C@@H]2C)cc1	.	.	.	.	-2	.	.
Cc1cc(=O)[nH]c(N/N=C/c2ccc(O)c(O)c2)n1	42*	-9	0	-9	0	5	7
Cc1cccc(NC(=S)N2CCN(S(C)(=O)=O)CC2)c1	0	3	-1	5	-2	2	.
CSc1ccc(C(c2c(C)[nH][nH]c2=O)c2c(C)[nH][nH]c2=O)cc1	39*	-24	-8	3	2	22	0
COc1ccccc1N(CC1CO1)S(=O)(=O)c1ccccc1 (centres undefined)	85*	0	-1	4	-1	8	78*	GSTO1 ABPP inh=13
Cn1c(=O)c2cc(NC(=O)Nc3cccnc3)ccc2n1-c1ccc(C(C)(C)C)cc1	.	.	.	.	-5	.	.
COc1ccc(OC)c(NC(=O)CSc2ncnc3sc(C)cc23)c1	.	.	.	.	2	.	.
O=c1c(O[C@@H]2O[C@H](CO)C(O)C2O)c(-c2ccc(O)c(O)c2)oc2cc(O)cc(O)c12 (some centres undefined)	.	13	-5	.	7	-3	.
Cc1noc(NS(=O)(=O)c2ccc(NC(=O)CSc3ncccn3)cc2)c1C	55*	-7	2	-3	-3	7	29
O=C(CCl)Nc1cccc(Oc2ccccc2)c1	71*	1	3	10	-2	-6	97*
CN(CCc1ccccc1)C(=O)c1ccc(NC(=O)Cc2cccc(NC(=O)C3CCN(C(=O)C4CCCCC4)CC3)c2)cc1	.	.	.	.	2	.	.
O=C1c2cc([N+](=O)[O-])cc3cc([N+](=O)[O-])cc(c23)C(=O)N1c1ccccn1	42*	.	13	-5	-6	.	7
CCCN(CC(=O)Nc1ccccc1OC)C(=O)Cn1[nH]c(=O)c2ccccc2c1=O	.	6	-1	.	1	-8	.
CC(CCc1ccccc1)NC(=O)CN1CCN(c2ccc(O)cc2)CC1 (centres undefined)	38*	-9	-3	-4	4	6	8
SMILES	GSTO1 counter	UBC13 inh	PAD4 inh	UBC9 SUMO inh	Rin1-Abl PPI inh	Apaf1 inhib	GSTO1 confirm	others
Cc1cc(NCCCN2CCOCC2)n2ncc(-c3ccccc3)c2n1	-6	8	2	14	1	7	.
O=C(CCCn1c(SCC(=O)c2ccc(O)c(O)c2)nc2ccccc2c1=O)NCC1CCCO1 (centres undefined)	44*	4	-4	26	0	-3	9
O=C(CC[C@H]1O[C@@H](n2ccc(=O)[nH]c2=O)[C@H](O)[C@@H]1O)NCC(c1ccccc1)c1ccccc1	.	.	.	.	2	.	.
O=S(=O)(/N=C(\[O-])C[n+]1ccccc1)c1ccc(Cl)cc1	-4	-9	0	15	-4	-3	.
COC(=O)C1=C(C)N(Cc2ccccc2)C(=S)N[C@H]1c1cccc(F)c1	-1	15	-4	1	2	7	.
O=C(NN1C(=O)c2ccccc2NC1c1ccc([N+](=O)[O-])o1)c1ccc(Br)cc1 (centres undefined)	39*	-12	-9	5	1	1	8
CN(C)c1oc(-c2ccco2)nc1C#N	3	-3	3	10	0	3	.
CC(=O)Oc1ccc(-c2cc3c(OC(C)=O)cc(OC(C)=O)cc3oc2=O)cc1	44*	7	2	.	-2	-5	11
COc1ccccc1NS(=O)(=O)c1ccc(C)c(NC(=O)C2CCCO2)c1 (centres undefined)	.	3	4	.	1	-2	.
C=CCNc1nc2cc(-c3ccccc3OC)sc2c(=O)n1C	.	.	.	.	-4	.	.
Cc1ccc2oc(=O)c(/C=C(\O)c3cccs3)nc2c1	40*	-20	1	1	-1	-21	7
CC(=NCCCn1ccnc1)c1c(-c2ccccc2)[nH]n(-c2nc3ccccc3s2)c1=O	57*	-2	1	13	-4	22	5
COc1cccc(NC2=C(NCCO)C(=O)c3ccccc3C2=O)c1	12	-93	-6	20	-5	16	.
N/C(=C\C(=O)c1cc(Cl)ccc1O)C(Cl)(Cl)Cl	65*	11	-2	24	0	-6	77*
O=C1/C(=N\S(=O)(=O)c2cccs2)C([n+]2ccccc2)=C([O-])c2ccccc21	92*	-89	12	27	-6	27	86*
O=C(CCl)N(Cc1cc(=O)[nH]c2ccccc12)c1ccccc1	85*	9	0	0	-4	10	92*	GSTO1 ABPP inh=54
COc1ccc(NC(=S)NNc2ccc(S(=O)(=O)Nc3ccccc3C(=O)O)cc2[N+](=O)[O-])cc1	67*	-28	9	-1	0	16	80*
O=[N+]([O-])c1cc(Br)cc(C=Nc2ccc3c(c2)OCO3)c1O	43*	-14	-1	22	-3	4	38*
O=C(NCc1ccc(F)cc1)Nc1nnc([C@H]2C[C@H](O)[C@@H](CO)O2)s1	.	.	.	.	1	.	.
CC1(C(=O)NCc2ccc3c(c2)OCO3)CCN1C(=O)CCc1ccc(Cl)cc1Cl (centres undefined)	.	.	.	.	1	.	.
O=C(Nc1ccc2c(c1)OCO2)c1cc(C2CCCCN2C(=O)CCc2ccccc2)on1 (centres undefined)	.	.	.	.	2	.	.
